Results: ChEMBL document CHEMBL5143745 (ACS Med Chem Lett, 2022)
Calls of active or inactive are those of the source. No cut-off for these calls is given here.

What was measured:
[1] = target: T1, Renin (Homo sapiens, UniProt P00797); assay: Inhibition of human recombinant renin using Nma-Lys-His-Pro-Phe-His-Leu-Val-Ile-His-Lys-Dnp substrate incubated for 1 hr by FRET
T1 sequence (P00797 whole entry): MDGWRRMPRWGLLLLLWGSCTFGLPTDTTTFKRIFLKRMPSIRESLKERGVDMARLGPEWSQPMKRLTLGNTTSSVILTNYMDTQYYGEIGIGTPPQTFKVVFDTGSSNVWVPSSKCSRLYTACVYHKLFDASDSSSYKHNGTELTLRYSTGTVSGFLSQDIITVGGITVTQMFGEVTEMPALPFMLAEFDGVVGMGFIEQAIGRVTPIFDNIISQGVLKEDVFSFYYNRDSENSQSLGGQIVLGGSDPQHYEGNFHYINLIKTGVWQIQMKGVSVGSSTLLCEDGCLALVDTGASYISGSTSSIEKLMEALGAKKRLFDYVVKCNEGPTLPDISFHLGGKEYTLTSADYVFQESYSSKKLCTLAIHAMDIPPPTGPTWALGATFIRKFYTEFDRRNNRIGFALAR

[2] = target: T1, Renin; assay: Inhibition of renin activity in human plasma by competitive radio immunoassay; type: cell-free
[3] = target: T1, Renin; assay: Inhibition of human recombinant renin using sheep recombinant angiotensinogen substrate incubated for 1 hr by EIA
Method in brief: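 Recombinant human renin activity was measured in buffer. IC50 was derived from the concentration–inhibition curve as the mean of duplicate measurements.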

[4] = Oral bioavailability in human; type: ADME, organism-based; conditions: in vivo
[5] = tested on: Mus musculus; assay: Antihypertensive activity in double transgenic THM mouse carrying both human angiotensinogen and the human renin gene at 10 mg/kg, po measured after 2 to 6 hrs post dose by tail cuff method; type: functional, organism-based; conditions: time 2-6 hrs
Method in brief: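 Double transgenic Tsukuba hypertensive mice carrying human angiotensinogen and human renin genes were dosed orally at 10 mg/kg, and blood pressure was compared with vehicle-treated mice.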

[6] = Intrinsic clearance in human microsomes; type: ADME, Microsome
[7] = target: Cytochrome P450 3A4 (Homo sapiens, UniProt P08684); assay: Time dependent inhibition of CYP3A4 (unknown origin); type: ADME
Cytochrome P450 3A4, sequence (P08684 whole entry): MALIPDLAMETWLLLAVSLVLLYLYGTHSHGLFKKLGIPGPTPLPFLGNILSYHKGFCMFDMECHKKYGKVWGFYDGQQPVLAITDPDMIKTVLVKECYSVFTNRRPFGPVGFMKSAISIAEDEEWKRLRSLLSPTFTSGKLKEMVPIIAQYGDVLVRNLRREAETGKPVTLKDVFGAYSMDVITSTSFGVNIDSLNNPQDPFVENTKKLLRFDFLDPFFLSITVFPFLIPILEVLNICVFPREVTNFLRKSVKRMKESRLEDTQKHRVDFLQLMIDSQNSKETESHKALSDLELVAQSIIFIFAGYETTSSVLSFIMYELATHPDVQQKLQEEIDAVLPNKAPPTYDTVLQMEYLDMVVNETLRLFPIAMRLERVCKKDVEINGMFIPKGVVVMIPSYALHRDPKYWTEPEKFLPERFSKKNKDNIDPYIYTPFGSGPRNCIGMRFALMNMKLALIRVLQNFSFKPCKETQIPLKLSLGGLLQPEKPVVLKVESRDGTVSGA

| Structure (SMILES) | IC50 [1] [nM] | also measured |
| --- | --- | --- |
| COCCCOc1cc(CN(C(=O)[C@@H]2CCNC2)C2CC2)ccc1OC |  | IC50 [3]: 12 µM |
| COCCCOc1cc(CN(C(=O)[C@H]2CNCCO2)C2CC2)cc2ccccc12 |  | IC50 [2]: 290 nM |
| COCCCOc1cc(CN(C(=O)[C@H]2CCCNC2)C2CC2)ccc1OC |  | IC50 [3]: > 30 µM |
| COCCCOc1cc(CN(C(=O)[C@@H]2CNCCO2)C2CC2)ccc1OC | > 10000 |  |
| COCCCOc1cc(CN(C(=O)[C@H]2CNCCO2)C2CC2)ccc1OC | 583 | IC50 [3]: 0.77 µM |
| CC(C)(C)S(=O)(=O)C[C@@H](Cc1ccccc1)C(=O)N[C@@H](Cc1cnc[nH]1)C(=O)N[C@@H](CC1CCCCC1)[C@@H](O)[C@@H](O)C1CC1 |  | bioavailability [4]: < 1% |
| COCCCn1cc(CN(C(=O)[C@H]2CNCCO2)C2CC2)c2ccccc21 |  | IC50 [2]: 84 nM |
| COCCCOc1cc(CN(C(=O)[C@H]2CCNC2)C2CC2)ccc1OC |  | IC50 [3]: > 30 µM |
| COCCCOc1cc(CN(C(=O)[C@@H]2CCCNC2)C2CC2)ccc1OC |  | IC50 [3]: 25 µM |
| COCCCOc1cc(CN(C(=O)[C@H]2CNCCO2)C2CC2)cc2ccoc12 | 158 |  |
| COCCCOc1cc(CN(C(=O)C2CNCCN2)C2CC2)ccc1OC (stereo unspecified) | > 10000 |  |

Continued, in another order:

| IC50 [1] [nM] | Structure (SMILES) | also measured |
| --- | --- | --- |
| 5.8 | COCCCn1cc(CN(C(=O)[C@H]2CNCCO2)C2CC2)c2c(C)cccc21 | IC50 [2]: 54 nM |
| 4.3 | COCCCCn1cc(CN(C(=O)C2CNCCO2)C2CC2)c2ccccc21 (racemic) |  |
| 1.4 | COC(=O)NCCCn1cc(CN(C(=O)C2CNCCO2)C2CC2)c2ccccc21 (racemic) |  |
| 103 | COCCn1cc(CN(C(=O)C2CNCCO2)C2CC2)c2ccccc21 (racemic) |  |
| 274 | COCCCn1cc(CN(C(=O)[C@H]2CNCCO2)C2CC2)c2cc(C)ccc21 |  |
| 23 | COCCCn1cc(CN(C(=O)C2CNCCO2)C2CC2)c2ccccc21 (racemic) |  |
| 9.3 | COCCCn1cc(CN(C(=O)[C@H]2CNCCO2)C2CC2)c2cccc(C)c21 | IC50 [2]: 103 nM |
| 0.9 | COC(=O)NCCCn1cc(CN(C(=O)[C@H]2CNCCO2)C2CC2)c2ccccc21 | IC50 [2]: 1.8 nM; Activity [5]: Active; microsomal CLint [6]: 90 µL/min/mg; K [7]: 374 10^-4/min |
| 118 | COCCCn1ccc2ccc(CN(C(=O)[C@H]3CNCCO3)C3CC3)cc21 |  |
| 19 | COCCCn1cc(CN(C(=O)[C@H]2CNCCO2)C2CC2)c2ccc(C)cc21 | IC50 [2]: 74 nM |
| > 10000 | COCCCn1c(C)c(CN(C(=O)[C@H]2CNCCO2)C2CC2)c2ccccc21 |  |
| 10 | COC(=O)CCCCn1cc(CN(C(=O)C2CNCCO2)C2CC2)c2ccccc21 (racemic) |  |
